Assay results: ChEMBL document CHEMBL1152649, “Synthesis, cytotoxicity and human telomerase inhibition activities of a series of 1,2-heteroannelated anthraquinones and anthra[1,2-d]imidazole-6,11-dione homologues” (2009)

Tests used:
[1] = Cytotoxicity against human H1299 cells at 1 uM after 48 hrs by MTT assay; assay type: functional; details: NCI-H1299, 48 h
Method in brief: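 H1299 non-small cell lung cancer cells were grown in RPMI 1640 with 10% FBS, penicillin and streptomycin at 37 °C under 5% CO2. About 2 × 10³ cells per well were seeded and left 24 h. Compounds were dissolved fresh in DMSO, diluted into complete medium and applied for 48 h. MTT was then added for 4 h at 37 °C, followed by lysis buffer (20% SDS, 50% DMF) for 16 h, and absorbance was read at 550 nm.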

[2] = test system: HOP-62; experiment: Antiproliferative activity against human HOP62 cells assessed as cell growth at 10 uM; assay type: functional; details: read-out: Activity
Method in brief: (§1)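 NCI 60 cell line panel, single-dose screen (10^-5 M) run by the developmental therapeutics program protocol. Results are given as growth percent of treated cells relative to untreated control cells for each line.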

[3] = test system: SW-620; experiment: Antiproliferative activity against human SW620 cells assessed as cell growth at 10 uM; assay type: functional; details: read-out: Activity
Method in brief: (§2)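 NCI 60 cell line panel, single dose (10^-5 M), run per the Developmental Therapeutics Program protocol (one dose mean graph). Each result is the growth percentage of treated cells relative to untreated control cells.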

[4] = test system: MDA-MB-435; experiment: Antiproliferative activity against human MDA-MB-435 cells assessed as cell growth at 10 uM; assay type: functional; details: read-out: Activity; method in brief: as §1
[5] = test system: MDA-MB-468; experiment: Antiproliferative activity against human MDA-MB-468 cells assessed as cell growth at 10 uM; assay type: functional; details: read-out: Activity; method in brief: as §1
[6] = test system: HL-60(TB); experiment: Antiproliferative activity against human HL-60(TB) cells assessed as cell growth at 10 uM; assay type: functional; details: read-out: Activity
Method in brief: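 NCI Developmental Therapeutics Program 60-cell-line one-dose screen at 10^-5 M. Readout is growth percentage of treated cells relative to untreated control cells.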

[7] = test system: K562; experiment: Antiproliferative activity against human K562 cells assessed as cell growth at 10 uM; assay type: functional; details: read-out: Activity; method in brief: as §1
[8] = test system: SR; experiment: Antiproliferative activity against human SR cells assessed as cell growth at 10 uM; assay type: functional; details: read-out: Activity; method in brief: as §2
[9] = test system: A498; experiment: Antiproliferative activity against human A498 cells assessed as cell growth at 10 uM; assay type: functional; details: read-out: Activity; method in brief: as §1
[10] = test system: SN12C; experiment: Antiproliferative activity against human SN12C cells assessed as cell growth at 10 uM; assay type: functional; details: read-out: Activity; method in brief: as §1
[11] = test system: LOX IMVI; experiment: Antiproliferative activity against human LOXIMVI cells assessed as cell growth at 10 uM; assay type: functional; details: read-out: Activity; method in brief: as §1
[12] = test system: SF-539; experiment: Antiproliferative activity against human SF539 cells assessed as cell growth at 10 uM; assay type: functional; details: read-out: Activity; method in brief: as §1
[13] = test system: SNB-19; experiment: Antiproliferative activity against human SNB19 cells assessed as cell growth at 10 uM; assay type: functional; details: read-out: Activity; method in brief: as §1
[14] = test system: HOP-92; experiment: Antiproliferative activity against human HOP92 cells assessed as cell growth at 10 uM; assay type: functional; details: read-out: Activity; method in brief: as §1
[15] = test system: NCI-H226; experiment: Antiproliferative activity against human NCI-H226 cells assessed as cell growth at 10 uM; assay type: functional; details: read-out: Activity; method in brief: as §1
[16] = test system: HCT-15; experiment: Antiproliferative activity against human HCT15 cells assessed as cell growth at 10 uM; assay type: functional; details: read-out: Activity; method in brief: as §1
[17] = target: Telomerase reverse transcriptase (Homo sapiens) (UniProt O14746); experiment: Inhibition of TERT in human H1299 cells assessed as residual transcriptional activity at 100 uM after 24 hrs by SEAP reporter gene assay; values are per cent of control
[18] = Growth inhibition of human Hs 578T cells; assay type: functional
Method in brief: (§3)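 NCI 60 cancer cell line screen run per the Developmental Therapeutics Program protocol. Dose–response curves were plotted against log10 drug concentration for each cell line within its subpanel, and mean graph midpoint values were calculated.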

[19] = test system: T47D; experiment: Growth inhibition of human T47D cells; assay type: functional
Method in brief: (§4)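 Assayed in the NCI 60 human cancer cell line panel under the Developmental Therapeutics Program protocol. For each line, dose–response curves were plotted against log10 drug concentration. In the one-dose screen at 10^-5 M, growth was given as percent of untreated control cells, and mean graph midpoint values were averaged.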

[20] = test system: Malme-3M; experiment: Antiproliferative activity against human MALME-3M cells assessed as cell growth at 10 uM; assay type: functional; details: read-out: Activity; method in brief: as §1
[21] = test system: CCRF-CEM; experiment: Growth inhibition of human CCRF-CEM cells; assay type: functional; method in brief: as §3
[22] = test system: HL-60(TB); experiment: Growth inhibition of human HL-60(TB) cells; assay type: functional
Method in brief: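 NCI 60-cell-line panel run under the Developmental Therapeutics Program protocol. Dose-response curves are plotted against log10 drug concentration for each cell line within its subpanel, and GI50 is read from these curves.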

[23] = test system: K562; experiment: Growth inhibition of human K562 cells; assay type: functional; method in brief: as §3
[24] = test system: MOLT-4; experiment: Growth inhibition of human MOLT4 cells; assay type: functional; method in brief: as §3
[25] = Growth inhibition of human […] cells; assay type: functional; method in brief: as §4
[26] = test system: A549; experiment: Growth inhibition of human A549 cells; assay type: functional; method in brief: as §3
[27] = test system: EKVX; experiment: Growth inhibition of human EKVX cells; assay type: functional; method in brief: as §3
[28] = test system: NCI-H23; experiment: Growth inhibition of human NCI-H23 cells; assay type: functional; method in brief: as §3
[29] = test system: SW-620; experiment: Growth inhibition of human SW620 cells; assay type: functional; method in brief: as §4
[30] = test system: SF-539; experiment: Growth inhibition of human SF539 cells; assay type: functional; method in brief: as §4
[31] = test system: U-251; experiment: Growth inhibition of human U251 cells; assay type: functional; method in brief: as §4
[32] = test system: SK-MEL-28; experiment: Growth inhibition of human SK-MEL-28 cells; assay type: functional; method in brief: as §4
[33] = test system: OVCAR-3; experiment: Growth inhibition of human OVCAR-3 cells; assay type: functional; method in brief: as §3
[34] = test system: OVCAR-4; experiment: Growth inhibition of human OVCAR4 cells; assay type: functional; method in brief: as §3
[35] = test system: SK-OV-3; experiment: Growth inhibition of human SKOV3 cells; assay type: functional; method in brief: as §4
[36] = test system: A498; experiment: Growth inhibition of human A498 cells; assay type: functional; method in brief: as §3
[37] = test system: RXF 393; experiment: Growth inhibition of human RXF393 cells; assay type: functional; method in brief: as §4
[38] = test system: TK-10; experiment: Growth inhibition of human TK10 cells; assay type: functional; method in brief: as §4
[39] = test system: PC-3; experiment: Growth inhibition of human PC3 cells; assay type: functional; method in brief: as §4
[40] = read-out: LC50 (the source's name)

Sequence of Telomerase reverse transcriptase (Homo sapiens) (O14746 whole entry): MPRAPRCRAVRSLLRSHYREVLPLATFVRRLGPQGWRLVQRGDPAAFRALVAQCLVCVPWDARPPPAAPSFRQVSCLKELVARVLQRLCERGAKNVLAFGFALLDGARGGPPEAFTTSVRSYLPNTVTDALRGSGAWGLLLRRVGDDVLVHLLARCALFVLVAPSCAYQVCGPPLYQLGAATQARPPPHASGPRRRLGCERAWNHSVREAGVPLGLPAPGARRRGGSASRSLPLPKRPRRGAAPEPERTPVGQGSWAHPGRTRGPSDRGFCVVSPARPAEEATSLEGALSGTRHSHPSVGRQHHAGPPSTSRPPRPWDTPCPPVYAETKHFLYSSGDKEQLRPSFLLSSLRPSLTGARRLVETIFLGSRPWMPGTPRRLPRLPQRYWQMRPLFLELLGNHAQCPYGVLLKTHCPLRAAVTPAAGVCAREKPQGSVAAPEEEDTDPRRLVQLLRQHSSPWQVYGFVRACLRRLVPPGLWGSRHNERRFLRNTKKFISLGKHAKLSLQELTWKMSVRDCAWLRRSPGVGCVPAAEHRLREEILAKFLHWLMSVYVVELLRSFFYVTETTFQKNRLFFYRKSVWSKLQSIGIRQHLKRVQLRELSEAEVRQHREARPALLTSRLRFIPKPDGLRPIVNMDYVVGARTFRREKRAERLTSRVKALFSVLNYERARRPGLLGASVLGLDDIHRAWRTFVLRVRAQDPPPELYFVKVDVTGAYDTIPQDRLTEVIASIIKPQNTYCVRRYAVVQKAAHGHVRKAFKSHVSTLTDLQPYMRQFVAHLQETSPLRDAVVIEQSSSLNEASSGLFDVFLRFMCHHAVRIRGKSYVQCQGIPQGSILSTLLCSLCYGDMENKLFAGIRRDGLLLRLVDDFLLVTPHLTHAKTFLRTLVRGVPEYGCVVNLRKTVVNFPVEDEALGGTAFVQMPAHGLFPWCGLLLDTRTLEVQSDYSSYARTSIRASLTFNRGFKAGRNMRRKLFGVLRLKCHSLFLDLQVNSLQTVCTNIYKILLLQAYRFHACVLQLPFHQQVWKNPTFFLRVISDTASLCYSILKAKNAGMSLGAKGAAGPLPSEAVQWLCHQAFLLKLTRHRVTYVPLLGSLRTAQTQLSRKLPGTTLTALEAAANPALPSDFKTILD

O=C1c2ccccc2C(=O)c2c1ccc1nc(-c3ccc4c(c3)OCO4)[nH]c21
viability at 1 µM [1]: 79% | growth at 10 µM [2]: 114% | growth at 10 µM [3]: 91.9% | growth at 10 µM [4]: 110% | growth at 10 µM [5]: 96.4% | growth at 10 µM [6]: 127% | growth at 10 µM [7]: 80.6% | growth at 10 µM [8]: 91.7% | growth at 10 µM [9]: 91.7% | growth at 10 µM [10]: 101% | growth at 10 µM [11]: 99.6% | growth at 10 µM [12]: 108% | growth at 10 µM [13]: 121% | growth at 10 µM [14]: 65.3% | growth at 10 µM [15]: 97% | growth at 10 µM [16]: 106% | residual activity [17]: 34%

O=C1c2ccccc2C(=O)c2c1ccc1nccnc21
GI50 [18]: 14.1 µM | LC50 [18]: > 100 µM | TGI [18]: 91.4 µM | GI50 [19]: 12.6 µM | LC50 [19]: > 100 µM | TGI [19]: 75.1 µM | viability at 1 µM [1]: 98% | growth at 10 µM [3]: 39.2% | growth at 10 µM [4]: 102% | growth at 10 µM [5]: 75.3% | growth at 10 µM [6]: 102% | growth at 10 µM [7]: 37.2% | growth at 10 µM [8]: 82.9% | growth at 10 µM [9]: 98.8% | growth at 10 µM [10]: 64.7% | growth at 10 µM [11]: 44.2% | growth at 10 µM [20]: 181% | growth at 10 µM [12]: 40.7% | growth at 10 µM [13]: 87.3% | GI50 [21]: 2.46 µM | TGI [21]: > 100 µM | CC50 [21, 40]: > 100 µM | GI50 [22]: 0.68 µM | TGI [22]: 11.5 µM | CC50 [22, 40]: 83.7 µM | GI50 [23]: 0.07 µM | LC50 [23]: > 100 µM | TGI [23]: > 100 µM | GI50 [24]: 3.65 µM | TGI [24]: > 100 µM | CC50 [24, 40]: > 100 µM | GI50 [25]: 1.61 µM | TGI [25]: > 100 µM | CC50 [25, 40]: > 100 µM | GI50 [26]: 4.53 µM | TGI [26]: > 100 µM | CC50 [26, 40]: > 100 µM | GI50 [27]: 3.45 µM | TGI [27]: 72.1 µM | CC50 [27, 40]: > 100 µM | GI50 [28]: 12 µM | TGI [28]: 70.3 µM | CC50 [28, 40]: > 100 µM | GI50 [29]: 1.71 µM | TGI [29]: 30.8 µM | CC50 [29, 40]: > 100 µM | GI50 [30]: 2.18 µM | TGI [30]: 53.7 µM | CC50 [30, 40]: > 100 µM | GI50 [31]: 5.38 µM | TGI [31]: 42.9 µM | CC50 [31, 40]: > 100 µM | GI50 [32]: 21 µM | TGI [32]: 91.1 µM | CC50 [32, 40]: > 100 µM | GI50 [33]: 2.34 µM | TGI [33]: 12.5 µM | CC50 [33, 40]: > 100 µM | GI50 [34]: 10.5 µM | TGI [34]: > 100 µM | CC50 [34, 40]: > 100 µM | GI50 [35]: 6.95 µM | TGI [35]: > 100 µM | CC50 [35, 40]: > 100 µM | GI50 [36]: 9.31 µM | TGI [36]: 50.3 µM | CC50 [36, 40]: > 100 µM | GI50 [37]: 6.43 µM | TGI [37]: > 100 µM | CC50 [37, 40]: > 100 µM | GI50 [38]: 5 µM | TGI [38]: > 100 µM | CC50 [38, 40]: > 100 µM | TGI [39]: > 100 µM | CC50 [39, 40]: > 100 µM | growth at 10 µM [15]: 86.7% | growth at 10 µM [16]: 52.1% | residual activity [17]: 24%
